The text below walks through data of ChEMBL document CHEMBL1156698, “Syntheses of tetrahydroisoquinoline derivatives that inhibit NO production in activated BV-2 microglial cells” (Eur J Med Chem, 2008).

Each structure is given as a SMILES string.

What all share (assay type): functional
Common to all, as to set-up: scale not given: the % may be the effect or the level left

The test system of experiment [1] is BV-2. In words: Inhibition of LPS-induced NO production in mouse BV2 microglia cells assessed as nitrite levels at 100 uM relative to untreated control. Summed up:
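BV-2 microglia seeded 2 × 10^5 cells/well in 24-well plates. After 24 h, fresh medium with LPS ([…]) and compound in DMSO added at the same time. After 24 h, nitrite in the medium measured by Griess reaction (sulfanilamide, naphthylethylenediamine, H3PO4) with absorbance at 540 nm. Given as % of LPS-activated cells.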

For experiment [2], the system named is BV-2. In words: Inhibition of LPS-induced tetrahydrobiopterin production in mouse BV2 microglia cells assessed as tetrahydrobiopterin levels at 10 uM relative to untreated control. The method, boiled down:
(§1)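 BV-2 cells in 24-well plates (2 × 10^5/well) stimulated with LPS ([…]) in fresh medium together with compound in DMSO for 24 h. Medium was treated with phosphoric acid and acidic iodine (I2/KI in trichloroacetic acid) for 1 h in the dark. Oxidation stopped with ascorbic acid, then centrifuged and diluted. BH4 given as % of LPS-activated cells.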

For experiment [3], the system named is BV-2. In words: Inhibition of LPS-induced tetrahydrobiopterin production in mouse BV2 microglia cells assessed as tetrahydrobiopterin levels at 60 uM relative to untreated control. Summed up:
as §1

The test system of experiment [4] is BV-2. The experiment in a line: Inhibition of LPS-induced tetrahydrobiopterin production in mouse BV2 microglia cells assessed as tetrahydrobiopterin levels at 100 uM relative to untreated control. The method, boiled down: as §1
Experiment [5] has as its system BV-2. The experiment in a line: Inhibition of LPS-induced tetrahydrobiopterin production in mouse BV2 microglia cells assessed as tetrahydrobiopterin levels at 30 uM relative to untreated control. The method, boiled down:
as §1

Experiment [6] relates to BV-2. The experiment in a line: Inhibition of LPS-induced tetrahydrobiopterin production in mouse BV2 microglia cells assessed as tetrahydrobiopterin levels at 50 uM relative to untreated control. Summed up:
as §1

`COc1cc2c(cc1O)CN(C(=O)C(C)C)CC2`: the Activity in the experiment with BV-2 [1] was determined as 82%.
For `CCC(=O)N1CCc2cc(OC)c(O)cc2C1`, the Activity in the experiment with BV-2 [2] was determined as 86%; in the experiment on BV-2 [3], 72%; in the experiment on BV-2 [4], 51%; in the experiment with BV-2 [1], 36%.
In the case of `COc1cc2c(cc1O)CN(CC1CCCCC1)CC2`, in the experiment on BV-2 [1], the Activity is 63%.
The same measure, in the same setting: the figure for `CCCC(=O)N1CCc2cc(OC)c(O)cc2C1` is 74%; for `COc1cc2c(cc1O)C(CC(C)C)N(C(C)=O)CC2` (stereo not given) it is 113%; for `COc1cc2c(cc1O)C(C1CC1)N(C(C)=O)CC2` (stereo not given) it is 60%.
Consider `COc1cc2c(cc1O)CN(C(=O)C1CCCCC1)CC2`, for which the Activity in the experiment on BV-2 [5] turned out to be 95%; in the experiment with BV-2 [3], 71%; in the experiment on BV-2 [4] it was 63%; with BV-2 [1], 64%.
Turning to `CCCC1c2cc(O)c(OC)cc2CCN1C(C)=O` (stereo not given), in the experiment on BV-2 [1], the Activity is 84%.
Same read-out and setting: with `COc1cc2c(cc1O)C(C(C)C)N(C(C)=O)CC2` (stereo not given) the figure was 39%; with `COc1cc2c(cc1O)C(Cc1ccccc1)N(C(C)=O)CC2` (stereo not given), 96%; with `COc1cc2c(cc1O)C(c1ccccc1)N(C(C)=O)CC2` (stereo not given), 51%.
For the compound `CCCN1CCc2cc(OC)c(O)cc2C1`, in the experiment with BV-2 [1], the Activity amounted to 82%.
`CCC1c2cc(O)c(OC)cc2CCN1C(C)=O` (stereo not given): the Activity in the experiment on BV-2 [1] is listed as 50%.
`COc1cc2c(cc1O)C(C)N(C(C)=O)CC2` (stereo not given): the Activity in the experiment with BV-2 [5] is 59%; in the experiment on BV-2 [2], 99%; with BV-2 [3] it was 59%; with BV-2 [4], 52%; in the experiment on BV-2 [1] it was 40%.
Take `COc1cc2c(cc1O)C(C1CCC1)N(C(C)=O)CC2` (stereo not given): the Activity with BV-2 [1] was determined as 69%.
For `COc1cc2c(cc1O)CN(C(C)=O)CC2`, the Activity in the experiment on BV-2 [6] was 79%; in the experiment on BV-2 [4], 55%; in the experiment on BV-2 [1], 46%.
Consider `CCCCN1CCc2cc(OC)c(O)cc2C1`, for which the Activity in the experiment on BV-2 [1] is reported as 111%.
Same read-out and setting: with `COc1cc2c(cc1O)CN(C(=O)CC(C)C)CC2` the figure was 90%.
